The target of one test is Mu-type opioid receptor (Cavia porcellus, UniProt P97266). Put plainly: Displacement of [3H]DAMGO from guinea pig forebrain mu opioid receptor. An outline of the steps:
(§1)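 Radioligand competition binding in duplicate on guinea-pig brain homogenate. Cerebellum was used for κ and forebrain for μ and δ. Affinity was expressed as Ki.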

A short description of test [1]: Displacement of [3H]NTI from guinea pig forebrain delta opioid receptor. On the set-up: species or system Cavia porcellus. An outline of the steps: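 Radioligand competition binding in duplicate on guinea-pig brain homogenate. Cerebellum was used for κ and forebrain for μ and δ. The μ tracer was [³H]DAMGO, δ was [³H]NTI and κ was [³H]U-69,593. Affinity was expressed as Ki.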

Test [2] deals with Kappa-type opioid receptor (Cavia porcellus, UniProt P41144). In words: Displacement of [3H]U69593 from guinea pig cerebellum kappa opioid receptor. The format is tissue-based. An outline of the steps: as §1
Test [3] has as its system Mus musculus. In words: Antinociceptive activity in sc dosed mouse assessed as inhibition of acetic acid-induced writhing response. The format is functional.
For test [4], the system named is Mus musculus. Put plainly: Antinociceptive activity in sc dosed mouse assessed as inhibition of acetic acid-induced writhing response at 0.03 mg/kg in presence of 3 mg/kg delta opioid receptor antagonist NTI. It counts as functional, organism-based.
Test [5] relates to Mus musculus. Put plainly: Antinociceptive activity in sc dosed mouse assessed as inhibition of acetic acid-induced writhing response at 0.03 mg/kg in presence of 0.3 mg/kg mu opioid receptor antagonist naloxone. The format is functional, organism-based.
The test system of test [6] is Mus musculus. In words: Antinociceptive activity in sc dosed mouse assessed as inhibition of acetic acid-induced writhing response at 0.03 mg/kg in presence of 20 mg/kg kappa opioid receptor antagonist nor-BNI. The format is functional, organism-based.

Activity calls are given as the source filed them. The rule behind the calls is not given here.

Mu-type opioid receptor, sequence (P97266 whole entry): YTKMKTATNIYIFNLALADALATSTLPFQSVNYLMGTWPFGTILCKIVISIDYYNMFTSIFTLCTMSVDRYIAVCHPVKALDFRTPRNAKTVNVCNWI
Kappa-type opioid receptor, sequence (P41144 whole entry): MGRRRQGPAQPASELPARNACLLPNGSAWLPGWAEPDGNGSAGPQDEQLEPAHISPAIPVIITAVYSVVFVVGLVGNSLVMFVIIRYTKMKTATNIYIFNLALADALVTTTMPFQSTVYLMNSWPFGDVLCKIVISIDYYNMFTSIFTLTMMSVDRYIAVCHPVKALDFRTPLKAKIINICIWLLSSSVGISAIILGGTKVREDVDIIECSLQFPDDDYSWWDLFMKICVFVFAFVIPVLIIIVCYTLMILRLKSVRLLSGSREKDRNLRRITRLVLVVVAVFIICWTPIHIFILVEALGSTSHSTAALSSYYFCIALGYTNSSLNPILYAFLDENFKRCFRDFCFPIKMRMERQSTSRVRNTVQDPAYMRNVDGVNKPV

In the case of `CN(C(=O)/C=C/c1ccco1)[C@@H]1CC[C@@]2(O)[C@H]3Cc4ccc(O)c5c4[C@@]2(CCN3CC2CC2)[C@H]1O5`, the Ki at Mu-type opioid receptor is 0.582 nM; in test [1], 96.5 nM; in test [2], 0.225 nM.

Regarding `O=C(Nc1ccccc1)[C@H]1O[C@@]23CC[C@]1(O)[C@@H]1Oc4c(O)ccc5c4[C@@]12CCN(CC1CC1)[C@@H]3C5`, the Activity entry in the test on Mus musculus [3] was “Dose-dependent effect”. Besides, the median effective dose (ED50) with Mus musculus [3] is 6.3 µg/kg. The result in the test on Mus musculus [4] and in the test on Mus musculus [5] was Active. The values for the inhibition constant (Ki) (on Mu-type opioid receptor; in test [1]; in test [2]) were 0.212 nM, 2.73 nM and 0.111 nM, respectively. Besides, the outcome in the test on Mus musculus [6] was inactive.

As to `O=C1CC[C@@]2(O)[C@H]3Cc4ccc(O)c5c4[C@@]2(CCN3CC2CC2)[C@H]1O5` [NALTREXONE], the affinity in test [1], expressed as Ki, was 20.7 nM.

In the case of `O=C(Nc1ccccc1)[C@@H]1O[C@@]23CC[C@@]1(O)[C@@H]1Oc4c(O)ccc5c4[C@@]12CCN(CC1CC1)[C@@H]3C5`, the Ki was 0.205 nM on Mu-type opioid receptor, 3.23 nM in test [1] and 0.152 nM in test [2].
